Source: ChEMBL document CHEMBL1135580, “6,7-Dihydro-2-benzothiophen-4(5H)-ones: a novel class of GABA-A alpha5 receptor inverse agonists” (J Med Chem, 2002)

Experiments:
[1] = biological target: T1, Gamma-aminobutyric acid receptor subunit alpha-5 (Homo sapiens) (UniProt P31644); test: Selectivity for GABA-A receptor alpha-5 subunit binding over alpha-1,2,3 when co-expressed with beta-3 and gamma-2
T1 sequence (whole entry): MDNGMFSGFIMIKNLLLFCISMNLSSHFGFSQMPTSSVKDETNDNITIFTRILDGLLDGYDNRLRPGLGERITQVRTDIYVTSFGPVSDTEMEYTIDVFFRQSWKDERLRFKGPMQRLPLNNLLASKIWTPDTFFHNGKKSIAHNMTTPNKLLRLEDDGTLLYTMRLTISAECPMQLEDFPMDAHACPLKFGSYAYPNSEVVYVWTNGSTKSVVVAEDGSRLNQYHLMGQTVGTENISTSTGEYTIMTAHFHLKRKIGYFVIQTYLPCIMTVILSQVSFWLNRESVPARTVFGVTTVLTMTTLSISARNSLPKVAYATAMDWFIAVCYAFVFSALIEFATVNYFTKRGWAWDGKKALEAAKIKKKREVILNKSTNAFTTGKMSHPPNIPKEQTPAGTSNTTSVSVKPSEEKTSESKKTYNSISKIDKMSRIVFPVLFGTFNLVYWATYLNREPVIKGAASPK
Outline: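 Ratio of binding affinity for α5 over α1, α2 and α3. Each affinity comes from [³H]Ro15-1788 displacement at recombinant human receptors, with Ki as the geometric mean of three independent determinations.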

[2] = biological target: T2, GABA-A receptor; alpha-1/beta-3/gamma-2 (Homo sapiens, UniProt P14867+P18507+P28472); test: Displacement of [3H]- Ro 15-1788 binding from human GABA-A receptor alpha-1-beta-3-gamma-2 subunits; type: protein-complex assay
T2 sequence (P14867 whole entry): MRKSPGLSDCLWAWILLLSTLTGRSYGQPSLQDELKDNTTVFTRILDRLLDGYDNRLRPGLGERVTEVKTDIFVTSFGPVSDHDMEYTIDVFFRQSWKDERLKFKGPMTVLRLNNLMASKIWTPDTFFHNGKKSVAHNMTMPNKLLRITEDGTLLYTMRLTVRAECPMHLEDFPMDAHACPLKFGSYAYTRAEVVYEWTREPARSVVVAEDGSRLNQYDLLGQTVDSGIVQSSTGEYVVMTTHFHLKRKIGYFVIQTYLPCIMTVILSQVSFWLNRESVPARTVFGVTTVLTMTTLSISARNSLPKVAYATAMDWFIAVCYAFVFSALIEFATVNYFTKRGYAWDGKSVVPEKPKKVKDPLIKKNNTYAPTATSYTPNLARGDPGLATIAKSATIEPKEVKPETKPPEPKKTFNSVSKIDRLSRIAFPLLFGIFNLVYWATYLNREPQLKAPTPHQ
T2 sequence (P18507 whole entry): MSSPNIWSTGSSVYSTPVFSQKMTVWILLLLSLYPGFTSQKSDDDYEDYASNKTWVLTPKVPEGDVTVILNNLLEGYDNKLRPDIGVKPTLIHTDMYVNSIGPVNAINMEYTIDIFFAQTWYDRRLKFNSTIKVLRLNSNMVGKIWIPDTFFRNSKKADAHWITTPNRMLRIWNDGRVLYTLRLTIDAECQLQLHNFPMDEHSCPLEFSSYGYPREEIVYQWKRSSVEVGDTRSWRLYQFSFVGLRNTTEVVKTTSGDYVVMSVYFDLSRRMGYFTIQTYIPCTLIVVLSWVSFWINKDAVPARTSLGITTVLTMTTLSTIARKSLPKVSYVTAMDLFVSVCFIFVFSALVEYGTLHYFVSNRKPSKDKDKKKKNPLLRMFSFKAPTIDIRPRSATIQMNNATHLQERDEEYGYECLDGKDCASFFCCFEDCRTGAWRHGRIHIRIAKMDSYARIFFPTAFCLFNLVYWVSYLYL
T2 sequence (P28472 whole entry): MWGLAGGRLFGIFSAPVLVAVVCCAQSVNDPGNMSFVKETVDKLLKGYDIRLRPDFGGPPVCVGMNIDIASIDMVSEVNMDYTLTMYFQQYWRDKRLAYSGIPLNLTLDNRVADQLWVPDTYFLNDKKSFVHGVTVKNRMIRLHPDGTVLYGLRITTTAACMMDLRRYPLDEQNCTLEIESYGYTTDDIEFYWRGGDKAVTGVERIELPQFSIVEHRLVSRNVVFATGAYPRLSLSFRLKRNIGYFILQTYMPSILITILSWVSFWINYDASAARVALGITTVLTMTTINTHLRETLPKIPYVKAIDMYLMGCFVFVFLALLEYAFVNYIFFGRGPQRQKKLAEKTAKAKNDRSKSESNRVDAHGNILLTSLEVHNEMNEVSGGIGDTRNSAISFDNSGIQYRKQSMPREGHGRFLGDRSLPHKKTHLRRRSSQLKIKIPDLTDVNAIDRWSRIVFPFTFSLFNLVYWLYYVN
Outline: (§1)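 Radioligand displacement of [³H]Ro15-1788 from recombinant human GABA-A receptor subtypes. Ki values are the geometric mean ± SEM of three independent determinations.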

[3] = biological target: GABA-A receptor; alpha-1/beta-3/gamma-2 (Homo sapiens) (UniProt P14867+P18507+P28472); test: Maximum modulation relative to GABA EC20 against human GABA-A receptor alpha-1-beta-3-gamma-2 subunits expressed in mammalian fibroblast L(tk-) cells; type: cell-based
Outline: (§2)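 Whole-cell patch-clamp recording from mammalian fibroblast L(tk-) cells stably expressing GABA-A αxβ3γ2 (x = 1, 2, 3 or 5). Compound modulation of a submaximal (EC20) GABA current was recorded. Maximum modulation came from individually fitted concentration-response curves, at least five per value, given as mean ± SEM.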

[4] = biological target: T3, GABA-A receptor; alpha-3/beta-3/gamma-2 (Homo sapiens, UniProt P18507+P28472+P34903); test: Displacement of [3H]- Ro 15-1788 binding from human GABA-A receptor alpha-3-beta-3-gamma-2 subunits; type: protein-complex assay; outline: as §1
T3 sequence (P18507 whole entry): T2 sequence (P18507 whole entry)
T3 sequence (P28472 whole entry): T2 sequence (P28472 whole entry)
T3 sequence (P34903 whole entry): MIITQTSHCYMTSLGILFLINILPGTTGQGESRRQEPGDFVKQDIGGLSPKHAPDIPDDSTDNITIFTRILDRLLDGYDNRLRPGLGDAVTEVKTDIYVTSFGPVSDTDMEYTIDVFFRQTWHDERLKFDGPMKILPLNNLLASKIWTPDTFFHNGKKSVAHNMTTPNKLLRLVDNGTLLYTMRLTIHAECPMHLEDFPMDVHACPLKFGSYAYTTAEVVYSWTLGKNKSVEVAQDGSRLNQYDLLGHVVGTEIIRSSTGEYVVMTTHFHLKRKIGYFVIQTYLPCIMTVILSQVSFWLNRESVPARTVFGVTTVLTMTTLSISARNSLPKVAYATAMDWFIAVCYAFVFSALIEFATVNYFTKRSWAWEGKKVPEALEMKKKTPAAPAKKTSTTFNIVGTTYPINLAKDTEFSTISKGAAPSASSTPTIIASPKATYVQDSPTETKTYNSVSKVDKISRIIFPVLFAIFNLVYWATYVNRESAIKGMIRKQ

[5] = biological target: GABA-A receptor; alpha-3/beta-3/gamma-2 (Homo sapiens) (UniProt P18507+P28472+P34903); test: Maximum modulation relative to GABA EC20 against human GABA-A receptor alpha-3-beta-3-gamma-2 subunits expressed in mammalian fibroblast L(tk-) cells; type: cell-based; outline: as §2
[6] = biological target: T4, GABA-A receptor; alpha-5/beta-3/gamma-2 (Homo sapiens) (UniProt P18507+P28472+P31644); test: Percentage modulation of GABA EC20 against human GABA-A receptor alpha-5-beta-3-gamma-2 subunits expressed in Xenopus laevis oocytes; type: cell-based; details: Oocyte
[7] = biological target: T5, GABA-A receptor; alpha-2/beta-3/gamma-2 (Homo sapiens, UniProt P18507+P28472+P47869); test: Displacement of [3H]- Ro 15-1788 binding from human GABA-A receptor alpha-2-beta-3-gamma-2 subunits; type: protein-complex assay; outline: as §1
T5 sequence (P18507 whole entry): T2 sequence (P18507 whole entry)
T5 sequence (P28472 whole entry): T2 sequence (P28472 whole entry)
T5 sequence (P47869 whole entry): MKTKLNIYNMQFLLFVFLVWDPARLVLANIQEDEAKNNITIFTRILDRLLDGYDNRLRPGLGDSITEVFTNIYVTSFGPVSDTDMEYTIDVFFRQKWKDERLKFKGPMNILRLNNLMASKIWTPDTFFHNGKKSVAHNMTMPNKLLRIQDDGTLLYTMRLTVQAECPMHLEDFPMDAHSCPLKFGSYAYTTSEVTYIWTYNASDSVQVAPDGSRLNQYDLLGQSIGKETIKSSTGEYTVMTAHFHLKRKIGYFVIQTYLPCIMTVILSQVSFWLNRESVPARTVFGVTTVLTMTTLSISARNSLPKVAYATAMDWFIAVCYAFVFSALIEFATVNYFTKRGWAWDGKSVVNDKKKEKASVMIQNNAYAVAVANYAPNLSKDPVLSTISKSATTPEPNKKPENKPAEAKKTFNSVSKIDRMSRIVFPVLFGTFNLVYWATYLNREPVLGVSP

[8] = biological target: GABA-A receptor; alpha-2/beta-3/gamma-2 (Homo sapiens) (UniProt P18507+P28472+P47869); test: Maximum modulation relative to GABA EC20 against human GABA-A receptor alpha-2-beta-3-gamma-2 subunits expressed in mammalian fibroblast L(tk-) cells; type: cell-based; outline: as §2
[9] = biological target: T6, GABA-A receptor; alpha-5/beta-3/gamma-2 (Homo sapiens, UniProt P18507+P28472+P31644); test: Displacement of [3H]- Ro 15-1788 binding from human GABA-A receptor alpha-5-beta-3-gamma-2 subunits; type: protein-complex assay; outline: as §1
T6 sequence (P18507 whole entry): T2 sequence (P18507 whole entry)
T6 sequence (P28472 whole entry): T2 sequence (P28472 whole entry)
T6 sequence (P31644 whole entry): T1 sequence (whole entry)

[10] = biological target: T4, GABA-A receptor; alpha-5/beta-3/gamma-2 (Homo sapiens); test: Maximum modulation relative to GABA EC20 against human GABA-A receptor alpha-5-beta-3-gamma-2 subunits expressed in mammalian fibroblast L(tk-) cells; type: cell-based; outline: as §2

SMILES | Selectivity [1] | Ki [2] [nM] | Efficacy [3] [%] | Ki [4] [nM] | Efficacy [5] [%] | Efficacy [6] [%] | Ki [7] [nM] | Efficacy [8] [%] | Ki [9] [nM] | Efficacy [10] [%]
CCc1c(C(=O)OC)ncc2[nH]c3cc(OC)c(OC)cc3c12 | 3 | 10 | -71 | 7.5 | -62 | -34 | 13 | -53 | 2.2 | -57
CSc1sc(-c2nccs2)c2c1C(=O)CC(C)(C)C2 | 28 | 61 | – | 47 | – | -24 | 44 | – | 2.2 | –
CSc1sc(-c2ccncc2)c2c1C(=O)CC(C)(C)C2 | 19 | 172 | – | 35 | – | -20 | 43 | – | 9.1 | –
CSc1sc(-c2cc[nH]n2)c2c1C(=O)CC(C)(C)C2 | 13 | 66 | – | 21 | – | -3 | 56 | – | 5.2 | –
CC1(C)CC(=O)c2c(SCCO)sc(-c3ccccn3)c2C1 | 20 | 3.6 | – | 10 | – | -39 | 5.2 | – | 0.5 | –
CC(C)Sc1sc(-c2cc[nH]n2)c2c1C(=O)CC(C)(C)C2 | 6 | 5 | – | 7 | – | – | 12 | – | 2 | –
CSc1sc(-c2ccccn2)c2c1C(=O)CC(C)(C)C2 | 26 | 45 | – | 25 | – | -31 | 26 | – | 1.7 | –
CC1(C)CC(=O)c2c(SCCO)sc(-c3nccs3)c2C1 | 13 | 20 | -21 | 20 | -3 | -38 | 16 | -1 | 1.6 | -51
CC1(C)CC(=O)c2c(SSc3nccs3)sc(-c3cc[nH]n3)c2C1 | 3 | 4.3 | – | 48 | – | -7 | 19 | – | 1.4 | –
CC1(C)CC(=O)c2c(SCCO)sc(-c3cc[nH]n3)c2C1 | 11 | 31 | – | 24 | – | – | 21 | – | 2.9 | –
CCSc1sc(-c2cc[nH]n2)c2c1C(=O)CC(C)(C)C2 | 10 | 12 | – | 16 | – | – | 16 | – | 1.6 | –
CSc1sc(-c2cccnc2)c2c1C(=O)CC(C)(C)C2 | 28 | 165 | – | 33 | – | -40 | 31 | – | 5.8 | –
